Results taken from publication PMC3037477 (Investigational New Drugs, 2009).

Legend:
[1] = biological target: thymidylate synthase (TS) in intact FM3A/0 cells (Mus musculus, UniProt P07607); experiment: TS in situ activity assay; format: cell-based, murine; settings: 24 h exposure to 0.5 µM
[2] = test system: HT-29 xenograft; experiment: In vivo antitumor effect in human HT-29 xenograft model; parameters: species or system NMRI:nu/nu female mice; settings: or., 40 mg/kg/inj
In short: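 5-FU-resistant human HT-29 colon carcinoma cells were implanted subcutaneously in female nude mice. Dosing began at palpable tumour size on a q4dx3 schedule. Tumour volumes of treated mice (T) were compared with PBS-treated controls (C). Animals were killed once tumours exceeded 1 cm3.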

[3] = In vivo toxicity in HT-29 xenograft mice; parameters: species or system NMRI:nu/nu female mice; settings: i.v. and oral treatment
[4] = LC-MS/MS detection of ETC and ETC-nucleotides in tumor and liver tissue; format: in vivo, NMRI:nu/nu female mice; settings: 2 h after administration
In short: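 Subcutaneous HT-29 xenografts were grown in female NMRI nude mice. Tumour and liver were taken 2 h after prodrug administration. ETC and its nucleotides were quantified by LC-MS/MS in MRM mode (transition 268.2/112.2).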

[5] = HPLC analysis of extracellular cleavage of prodrugs to nucleosides in the medium; format: in vitro ADME; settings: after 24 h incubation with 100 µM prodrug
In short: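 Cells were exposed to prodrug for 24 h. Medium above the cells was sampled after centrifugation, deproteinized with TCA and neutralized, then analysed by HPLC-UV for parent drug, FdUrd and ETC. Means of 3–5 independent experiments ± SEM.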

Chain of thymidylate synthase (TS) in intact FM3A/0 cells (P07607 whole entry): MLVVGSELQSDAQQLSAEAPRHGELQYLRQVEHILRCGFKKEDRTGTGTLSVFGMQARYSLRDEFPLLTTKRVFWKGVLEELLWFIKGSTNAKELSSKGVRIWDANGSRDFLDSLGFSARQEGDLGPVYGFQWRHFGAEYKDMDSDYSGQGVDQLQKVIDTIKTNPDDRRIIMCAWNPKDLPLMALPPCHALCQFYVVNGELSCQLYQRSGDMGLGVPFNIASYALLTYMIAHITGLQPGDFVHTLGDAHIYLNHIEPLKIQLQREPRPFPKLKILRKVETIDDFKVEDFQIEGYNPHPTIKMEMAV

Row | inhibition of thymidylate synthase (TS) in situ [1] | SMILES | Evaluation (in vivo activity) [2] | haematological side effects [3] | ETC and ETC-nucleotide accumulation in liver tissue [4] | ETC-nucleoside and ETC-nucleotide accumulation in tumor tissue ([4]; HT-29 xenograft) | parent drug still present in the medium [5]
1 | inhibited almost completely | O=c1[nH]c(=O)n([C@H]2C[C@H](O)[C@@H](CO)O2)cc1F [FdUrd, 5-fluoro-2′-deoxyuridine] | – | – | – | – | –
2 | – | C#C[C@@]1(O)[C@@H](COP(=O)(O)OC[C@H]2O[C@@H](n3cc(F)c(=O)[nH]c3=O)C[C@@H]2O)O[C@@H](n2ccc(N)nc2=O)[C@@H]1O [ETC-FdUrd, 3′-C-Ethynylcytidylyl-(5′➔5′)-5-fluoro-2′-deoxyuridine] | orally active | did not result in any haematological side effects | accumulated in the liver tissue | accumulated to a high extent in the tumor tissue | More than 60%
